Laboratory results published in ChEMBL document CHEMBL1138476 (J Med Chem, 2009).
Converted amounts (≈) assume the structure as drawn. The source made the active and inactive calls. The calls are words filed in the database; no cut-off is given here.

What was measured:
Canis familiaris [1] = assay: Effect on respiratory function in spontaneously breathing mongrel dog assessed as change in respiration rate at 5 mg/kg after intravenous infusion for 30 mins (RVb= -4.5+/-8.2 %); assay type: functional, Canis lupus familiaris
Canis familiaris [2] = assay: Effect on respiratory function in spontaneously breathing mongrel dog assessed as change in tidal volume at 5 mg/kg after intravenous infusion for 15 mins (RVb= 2.2+/-4.3 %); assay type: functional, Canis lupus familiaris
Canis familiaris [3] = assay: Effect on respiratory function in spontaneously breathing mongrel dog assessed as change in mean arterial pressure at 5 mg/kg after intravenous infusion for 15 mins (RVb= 2.1+/-1.5 %); assay type: functional, Canis lupus familiaris, Artery
Canis familiaris [4] = assay: Effect on respiratory function in spontaneously breathing mongrel dog assessed as change in pulmonary compliance at 5 mg/kg after intravenous infusion for 15 mins (RVb= 0.8+/-2.0 %); assay type: functional, Canis lupus familiaris
[5] = Volume of distribution at steady state in rat at 1 mg/kg, iv and 5 mg/kg, po; assay type: ADME, organism-based; conditions: in vivo, read-out: Vdss
In short: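 Rats (n = 3) dosed iv at 1 mg/kg in 10% DMAC, 70% propylene glycol and deionized water, and orally at 5 mg/kg in 0.5% methylcellulose.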

[6] = Plasma concentration in rat at 30 mg/kg, po after 5 hrs; assay type: ADME, organism-based; parameters: dose 30 mg/kg, route oral
In short: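 Rats (n = 9, renal function study) given 30 mg/kg po; plasma levels measured in a separate cohort dosed the same way, sampled at 1 and 5 h after dosing.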

[7] = Cmax in chimpanzee at 1 mg/kg, po; assay type: ADME, organism-based, Pan troglodytes; parameters: dose 1 mg/kg, route oral; conditions: in vivo
In short: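 Chimpanzee PK. Oral: 1 mg/kg in two alert animals, given as a 1 mg/mL suspension in 50–50 (v/v) 0.5% methylcellulose/Tang orange juice with 1% Tween-80. IV: 0.5 mg/kg in one animal in 10% DMAC, 70% propylene glycol and deionized water, infused over 10 min (0.2 mL/kg). EDTA blood was taken predose and at 2–96 h; iv sampling added 6, 15 and 30 min.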

[8] = Elimination half life in chimpanzee at 1 mg/kg, po; assay type: ADME, organism-based, Pan troglodytes; parameters: dose 1 mg/kg, route oral; conditions: in vivo, read-out: beta t1/2 (converted)
In short: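 Two alert chimpanzees were given 1 mg/kg po as a 1 mg/mL suspension in 50:50 (v/v) 0.5% methylcellulose and Tang orange juice containing 1% Tween-80. EDTA blood was taken predose and at 2–96 h. Bioavailability was calculated against a 0.5 mg/kg iv dose given to one animal.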

[9] = Oral bioavailability in rat at 5 mg/kg; assay type: ADME, organism-based; conditions: in vivo
In short: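 Rats (n = 3) were dosed at 1 mg/kg iv in 10% DMAC, 70% propylene glycol and deionized water, and at 5 mg/kg po in 0.5% methylcellulose.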

Canis familiaris [10] = assay: Effect on respiratory function in spontaneously breathing mongrel dog assessed as change in heart rate at 5 mg/kg after intravenous infusion for 60 mins (RVb= -0.9+/-5.8 %); assay type: functional, Canis lupus familiaris
[11] = Plasma concentration in dog at 1 mg/kg after intravenous infusion for 30 mins; assay type: ADME, organism-based, Canis lupus familiaris; parameters: dose 1 mg/kg, route intravenous
[12] = Volume of distribution at steady state in chimpanzee at 0.5 mg/kg, iv; assay type: ADME, organism-based, Pan troglodytes; parameters: dose 0.5 mg/kg, route intravenous; conditions: in vivo, read-out: Vdss
In short: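 Single chimpanzee given 0.5 mg/kg iv over 10 min (0.2 mL/kg) in 10% DMAC, 70% propylene glycol and deionized water. EDTA blood taken predose, at 6, 15 and 30 min, and at 2 to 96 h.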

Canis familiaris [13] = assay: Effect on respiratory function in spontaneously breathing mongrel dog assessed as change in minute volume at 5 mg/kg after intravenous infusion for 6 mins (RVb= -3.6+/-7.5 %); assay type: functional, Canis lupus familiaris
Adenosine receptor A1 = target: T1, Adenosine receptor A1 (Rattus norvegicus, UniProt P25099); assay: Binding affinity to rat adenosine A1 receptor expressed in CHO cells; assay type: cell-based
T1 sequence (P25099 whole entry): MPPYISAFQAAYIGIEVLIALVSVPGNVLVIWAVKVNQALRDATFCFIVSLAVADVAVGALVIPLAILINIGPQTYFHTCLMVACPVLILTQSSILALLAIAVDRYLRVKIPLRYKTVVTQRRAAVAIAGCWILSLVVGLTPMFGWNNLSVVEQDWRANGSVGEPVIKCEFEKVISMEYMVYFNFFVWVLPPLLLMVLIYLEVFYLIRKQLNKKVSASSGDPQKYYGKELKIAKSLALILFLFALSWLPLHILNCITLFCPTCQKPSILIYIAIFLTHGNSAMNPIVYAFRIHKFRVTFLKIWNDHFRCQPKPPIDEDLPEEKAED
In short: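 Cloned rat adenosine A1 receptor transfected into CHO cells, part of a contracted screen.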

Rattus norvegicus [14] = assay: Effect on acute renal function in rat assessed as change in urine pH per 100 gm body weight at 30 mg/kg, po (RVb= 7.74+/-0.07 mg/dl); assay type: functional
Canis familiaris [15] = assay: Effect on respiratory function in spontaneously breathing mongrel dog assessed as change in heart rate at 5 mg/kg after intravenous infusion for 6 mins (RVb= -0.4+/-0.7 %); assay type: functional, Canis lupus familiaris
[16] = Cmax in Beagle dog at 1 mg/kg, po by cassette dosing; assay type: ADME, organism-based, Canis lupus familiaris; parameters: dose 1 mg/kg, route oral; conditions: in vivo
[17] = Clearance in rat at 1 mg/kg, iv and 5 mg/kg, po; assay type: ADME, organism-based; conditions: in vivo
In short: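 Rats (n = 3) received 1 mg/kg iv in 10% DMAC, 70% propylene glycol and deionized water, or 5 mg/kg orally in 0.5% methylcellulose.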

[18] = AUC in Beagle dog at 1 mg/kg, po by cassette dosing; assay type: ADME, organism-based, Canis lupus familiaris; parameters: dose 1 mg/kg, route oral; conditions: plasma
Canis familiaris [19] = assay: Cardiovascular activity in dog assessed as increase in mean […] pressure at 3 mg to 5 mg/kg, iv by dose escalation study; assay type: functional, Canis lupus familiaris
In short: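 Anesthetized mongrel dogs on sodium pentobarbital, mechanically ventilated, with left ventricular and arterial pressure transducers and ECG. Four dogs received 6 min iv infusions at escalating 0.3, 1, 3 and 5 mg/kg, 30 min apart; four control dogs received vehicle on the same schedule. Mean arterial pressure and dP/dt were recorded; plasma was sampled after each infusion.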

Canis familiaris [20] = assay: Effect on respiratory function in spontaneously breathing mongrel dog assessed as change in peak expiratory flow at 5 mg/kg after intravenous infusion for 60 mins (RVb= 0.4+/-6.7 %); assay type: functional, Canis lupus familiaris
Rattus norvegicus [21] = assay: Toxicity in rat assessed as time spent on rotarod at 30 mg/kg, po after 1 hr by rotarod test; assay type: organism-based; parameters: dose 30 mg/kg, route oral; conditions: in vivo
In short: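 Rats, n = 8 per dose, dosed po in 0.25% Methocel 1 h before testing, at 0, 1.0, 3.0, 10, 30 and 100 mg/kg. Read-out is time on rotorod (s), mean ± SEM, compared with the vehicle (zero-dose) group.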

Rattus norvegicus [22] = assay: Anxiolytic activity in rat assessed as increase in time spent on open arm at 30 mg/kg, po by elevated plus-maze test; assay type: functional, organism-based; parameters: dose 30 mg/kg
In short: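 Rat elevated plus maze: percent of test time spent in the open arms. Oral dosing in 0.25% Methocel 60 min before testing; n = 12 per dose, mean ± SEM. Analysed by ANOVA followed by Fisher's LSD comparisons against vehicle.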

Rattus norvegicus [23] = assay: Effect on acute renal function in rat assessed as change in urine protein level per 100 gm body weight at 30 mg/kg, po (RVb= 12.0+/-2.4 mg/dl); assay type: functional
[24] = Solubility in 0.01 N HCl at pH 2.5; assay type: physicochemical

Structure (SMILES): CC[C@@H](C)Nc1nc(C)nc2c(-c3ccc(OC)nc3C)c(C)nn12 [PEXACERFONT]
- Activity (Canis familiaris [1]): -32.5%
- Activity (Canis familiaris [2]): 4.3%
- Activity (Canis familiaris [3]): 1.2%
- Activity (Canis familiaris [4]): -2.2%
- Vd [5]: 14.9 L/kg
- concentration at 5 h [6]: 4950 nM
- Cmax [7]: 840 nM
- half-life [8]: 26 h
- bioavailability [9]: 40%
- Activity (Canis familiaris [10]): -2.3%
- concentration at 0.5 h [11]: 473 nM
- Vd [12]: 4.2 L/kg
- Activity (Canis familiaris [13]): 28.1%
- Ki (Adenosine receptor A1): 2.66 µM
- Activity (Rattus norvegicus [14]): 7.74
- Activity (Canis familiaris [15]): -0.3%
- Cmax [16]: 301 nM
- clearance [17]: 17.9 mL/min/kg
- AUC [18]: 2.02 µM·h
- Activity (Canis familiaris [19]): 10 mmHg
- Activity (Canis familiaris [20]): 7.5%
- Time (Rattus norvegicus [21]): 157 s
- Activity (Rattus norvegicus [22]): Active
- Activity (Rattus norvegicus [23]): 6.6 mg/dL
- solubility [24]: 16.3 mg/mL (≈ 47.9 mM)
